From PubChem BioAssay AID623971 (Broad Institute, 2012)
Values joined by “and” are separate entries in the source; they are usually repeats but may differ in a detail not shown here. Equal values may be shown once. Active and inactive are the calls of the source.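 How the source made its calls: active means compounds lowering yeast growth whose fitted half-maximal concentration is at most twice the top tested dose; inconclusive means flat curve with moderate growth inhibition, or a poor curve fit; inactive means the rest.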

What was measured:
[1] = S. cerevisiae growth inhibition in glucose medium, dose response, OD600, powder samples, set 3 (AID 623971); conditions: S. cerevisiae growth in glucose, OD600, 48 h; at 3 µM (top of the series)
Summary of the method: (§1)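 Medium: CSM growth medium supplemented with glucose; Material: Saccharomyces cerevisiae yeast cells, whole-organism growth assay; Dosing: test compounds transferred into wells by pin tool; Benchmarks: positive control amphotericin B at 10 µM; Schedule: 48 h at 30 °C without shaking; Technique: OD600 absorbance.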

[2] = tested on: S. cerevisiae growth in glucose, OD600, 48 h; test: as above
Summary of the method: as §1

Compound | activity change, negative = growth inhibition [1] | AC50 [2]
CCOC(=O)N1C(=O)C2(CCCCC2)N(c2ccc(F)cc2)C1=S | -4.53% (inactive) | –
CC1/C=C/C=C\C=C\C=C\C=C\C=C\C=C\C(O[C@H]2OC(C)C(O)C(N)C2O)CC2OC(O)(CC(O)CC(O)C(O)CCC(O)CC(O)CC(=O)OC(C)C(C)C1O)CC(O)C2C(=O)O (stereo partly drawn) | – | 0.384 µM
C/C=C/[C@@H]1[C@H]2C[C@@H](C)CC[C@@H]2C(C)=C[C@H]1C(=O)c1c(O)c(-c2ccc(O)cc2)c[nH]c1=O | -5.04% (inactive) | –
CCOC(=O)N1C(=O)C2(CCCCC2)N(c2ccc(Cl)cc2)C1=S | -15.5% (inactive) | –
CCOC(=O)N1C(=O)C2(CCCCC2)N(c2cccc(C)c2)C1=S | -4.85% (inactive) | –
CCOC(=O)N1C(=O)C2(CCCCC2)N(c2ccccc2)C1=S | -11.6% (inactive) | –
CCOC(=O)N1C(=O)C2(CCCCC2)N(c2ccc(C)cc2)C1=S | -5.09% (inactive) and -19.8% (inactive) | –
CCOC(=O)N1C(=O)C2(CCCCC2)N(c2ccc(C#N)cc2)C1=S | -21.5% (inactive) | –
